Compound activity: PubChem BioAssay, several laboratories
A selection: hits, their analogues and other compounds. The true share with any hit is near 6.1%.
Yeast growth inh: growth inhibitors of yeast BB579 in restrictive medium, primary screen, yeast lifespan-shortening project, S. cerevisiae; OD615, 48 h; inhibition, % at 10 µM; actives 0.51% (n = 140,000);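 active means inhibition above a set limit, 3 SD over the mean compound inhibition, cut at about 44% in these data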
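System: Saccharomyces cerevisiae DeaD strain BB579, replicative lifespan model yeast. Buffer or medium: restrictive glucose-based CSMM-D medium. Doses: one dose, 10 µM compound with 0.25% DMSO. Timing: 4 h preincubation and 48 h exposure at 30 °C. Detection: turbidity as optical density at 615 nm. Benchmarks: amphotericin B 10 µg/mL, positive.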
DAT uptake mod: changed hDAT dopamine uptake under cocaine IC80, either direction, primary screen, cocaine antagonist project, cell-based, LLC-PK1 hDAT, [14C]-dopamine uptake, MLSMR; LLC-PK1 hDAT cells, [14C]-dopamine uptake with cocaine IC80; actives deviate in either direction; B-score at 10 µM; actives 1.3% (n = 110,000); AID 449768, 2010; Sodium-dependent dopamine transporter (Homo sapiens), Q01959;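 active means Z score or B-score, a plate-position-corrected score, falls beyond the plate's 99.7% confidence bounds, in either direction; inactive means both scores lie inside the 99.7% bounds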;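 further: scored against the spread of the other compound wells on the same plate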
Target sequence (Q01959 whole entry, looked up): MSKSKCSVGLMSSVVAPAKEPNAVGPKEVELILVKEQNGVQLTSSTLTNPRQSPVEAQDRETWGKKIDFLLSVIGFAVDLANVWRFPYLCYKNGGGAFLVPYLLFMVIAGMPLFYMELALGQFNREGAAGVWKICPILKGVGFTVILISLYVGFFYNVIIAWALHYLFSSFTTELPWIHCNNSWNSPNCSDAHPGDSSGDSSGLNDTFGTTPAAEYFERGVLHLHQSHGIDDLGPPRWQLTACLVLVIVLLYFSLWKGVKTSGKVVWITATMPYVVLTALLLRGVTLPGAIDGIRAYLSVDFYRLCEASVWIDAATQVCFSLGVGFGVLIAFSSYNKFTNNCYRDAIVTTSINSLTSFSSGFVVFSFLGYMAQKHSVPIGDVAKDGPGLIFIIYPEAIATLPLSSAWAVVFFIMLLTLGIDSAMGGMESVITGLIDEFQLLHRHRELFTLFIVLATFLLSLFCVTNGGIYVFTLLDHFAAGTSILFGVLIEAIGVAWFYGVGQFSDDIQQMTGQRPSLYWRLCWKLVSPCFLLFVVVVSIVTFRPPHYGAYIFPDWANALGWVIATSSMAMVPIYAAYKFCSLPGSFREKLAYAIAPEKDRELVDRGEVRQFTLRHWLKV
WT yeast gro inh: growth inhibition of WT strain, primary screen, mitochondrial fusion inhibitor project, WT and mutant strains, chemical genetic; mitochondrial fusion phenotypic screen; inhibition, % at 10 µM; actives 2.1% (n = 190,000); in the data active means inhibition above about 58%; tested in S. cerevisiae
RAM inhibit: inhibitors of the yeast RAM network, primary screen, dse1pr::URA3 reporter, 5-FOA selection | S. cerevisiae dse1pr::URA3 reporter, 5-FOA growth OD615, 2 d; analog-sensitive cbk1-as2 kinase mutant strain | inhibition, % at 50 µM | actives 1.8% (n = 190,000) | AID 868, 2007;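 active means inhibition above a set limit, 3 SD over mean compound inhibition, cut at about 8.4% in these data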;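 further: 0% = DMSO-only wells with no growth and 100% = 10 µM 1-NA-PP1 full growth; inhibition rescues growth on 5-FOA so higher OD means more RAM inhibition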
Measles CPE: compounds protecting cells from measles virus cytopathic effect, primary screen, measles RdRp inhibitor project, single point, MLSMR library, absorbance; Measles virus-infected cells, CPE protection; protection (pct of control), % at 4 µM; actives 1.5% (n = 140,000); AID 841, 2007; in the data active means protection mostly above about 24%, no sharp cut-off; inactive means mostly below about 26%
Yeast life ext: compounds extending yeast replicative lifespan, primary screen, S. cerevisiae, OD615; S. cerevisiae growth with nicotinamide; deaD strain in restrictive glucose medium; inhibition of the nicotinamide effect, % at 10 µM; actives 0.68% (n = 130,000); AID 775, 2007;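 active means inhibition above a set limit, placed 3 SD over the median of all compounds, cut at about 26% in these data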;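 further: 0% = nicotinamide-treated wells and 100% = cells grown without nicotinamide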
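Assay system: engineered S. cerevisiae DeaD replicative-lifespan strain, galactose-grown log-phase cells; Buffer or medium: CSMM-D glucose medium, restrictive; Probe or stimulus: nicotinamide 1.5 mM; Compound: single dose 10 µM compound, 0.25% DMSO; Schedule: 4 h preincubation then 48 h treatment at 30 °C; Technique: OD615 measurement.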
* hit, by the source's call.

How did CCOc1ccc(CSCCNC(=S)Nc2ccccc2)cc1 do in these assays?
Yeast growth inh: -7; WT yeast gro inh: 71*; RAM inhibit: 0; Measles CPE: 34; Yeast life ext: -4

How did Cc1nn(-c2ccccc2)c(C)c1NC(=O)c1ccc(S(=O)(=O)N2CCCC2)cc1 do in these assays?
Yeast growth inh: -27; DAT uptake mod: 1.3; WT yeast gro inh: 74*; RAM inhibit: 3; Measles CPE: 7; Yeast life ext: -23

How did COc1cc(/C=N/Nc2ccccc2[N+](=O)[O-])cc(OC)c1O do in these assays?
WT yeast gro inh: 3; RAM inhibit: 0

What do the screens show for `CCN(CC)C(=O)N1c2ccccc2C=Cc2ccccc21`?
Yeast growth inh: -31; DAT uptake mod: -0.59; WT yeast gro inh: 4; RAM inhibit: 1; Measles CPE: 57*; Yeast life ext: -1

How did CCOC(=O)CCCSc1nc2sc3c(c2c(=O)[nH]1)CCC3 do in these assays?
Yeast growth inh: -45; DAT uptake mod: 0.016; WT yeast gro inh: -10; RAM inhibit: 4; Measles CPE: 31; Yeast life ext: -4

What do the screens show for `COc1ccc(C(=O)N2CCN(c3ccccn3)CC2)cc1`?
Yeast growth inh: -42; DAT uptake mod: 0.31; WT yeast gro inh: 5; RAM inhibit: 0; Measles CPE: 45*; Yeast life ext: -5

How did O=S(=O)(NC1CCCCC1)c1ccc(Cl)s1 do in these assays?
Yeast growth inh: 31; DAT uptake mod: 0.11; WT yeast gro inh: -12; RAM inhibit: 0; Measles CPE: 2; Yeast life ext: 4

How did CCC(=Nc1ccc(N)cc1)C1=C(O)C(C(=O)OC)C(C)(C)CC1=O (stereo not given) do in these assays?
Yeast growth inh: -8; DAT uptake mod: 0.043; WT yeast gro inh: 18; RAM inhibit: 3; Measles CPE: 6; Yeast life ext: 30*

Results for CCN(CC)S(=O)(=O)c1ccc(OC)c(NC(=O)c2cccc([N+](=O)[O-])c2C)c1 ?
DAT uptake mod: -7.7*

How did COC(=O)Nc1ccc(NC(C)=O)cc1 do in these assays?
Yeast growth inh: -29; DAT uptake mod: 0.13; WT yeast gro inh: 1; RAM inhibit: 1; Measles CPE: 11; Yeast life ext: -10

What do the screens show for `COc1cc(-n2c(=O)c3ccccc3n(Cc3ccccc3)c2=O)cc(OC)c1OC`?
Yeast growth inh: -43; DAT uptake mod: -0.28; WT yeast gro inh: -15; RAM inhibit: 0; Measles CPE: 16; Yeast life ext: -19

What do the screens show for `CC1CCN(C(=S)c2ccc3c(c2)OCO3)CC1`?
Yeast growth inh: -76; DAT uptake mod: 0.065; WT yeast gro inh: 20; RAM inhibit: 0; Measles CPE: 15; Yeast life ext: 4

Results for Cc1ccc(Cl)cc1N1CCN(S(=O)(=O)N2CCCCC2)CC1 ?
WT yeast gro inh: 73*; RAM inhibit: 6

How did COc1ccc(/C=C(/C(=O)c2ccc(Cl)cc2Cl)n2cncn2)cc1 do in these assays?
Yeast growth inh: -12; DAT uptake mod: 0.49; WT yeast gro inh: 39; RAM inhibit: -2; Measles CPE: 2; Yeast life ext: 43*

Results for CCCCCCN(C(=O)CCCCCN1C(=O)NC(c2ccc(C3CCCCC3)cc2)C(C(=O)OCc2ccccc2)=C1C)C(C(=O)NCCCC)c1ccc(OCC(=O)OC)c(C(=O)OC)c1 (stereo not given) ?
DAT uptake mod: 0.48

How did CCc1nnc(SCc2ccc([N+](=O)[O-])cc2)nc1CC do in these assays?
DAT uptake mod: 0.37

What do the screens show for `CCCn1c(N2CCN(CC(=O)NCc3cccs3)CC2)nc2ccccc21`?
Yeast growth inh: -8; DAT uptake mod: 0.85; WT yeast gro inh: 18; RAM inhibit: 0; Measles CPE: 61*; Yeast life ext: -6

Results for Cc1nc2sccn2c(=O)c1CCN1CCC(=C(c2ccccc2)c2ccc(F)cc2)CC1 ?
Yeast growth inh: -23; DAT uptake mod: -3.5*; WT yeast gro inh: 33; RAM inhibit: 2; Measles CPE: 21; Yeast life ext: -1

What do the screens show for `O=C1CCCc2oc3c(c21)CCCC3`?
WT yeast gro inh: -5; RAM inhibit: 1

What do the screens show for `N#Cc1c2n(c(=S)n(-c3ccc(OC(F)F)cc3)c1=O)CCCCC2`?
WT yeast gro inh: 7; RAM inhibit: 0

How did CC(=O)NC(Cc1ccccc1)C(=O)N1CCN(C(=O)c2ccco2)CC1 (stereo not given) do in these assays?
Yeast growth inh: -24; DAT uptake mod: 0.058; WT yeast gro inh: 0; RAM inhibit: 0; Measles CPE: 36*; Yeast life ext: -9

How did O=S(=O)(c1ccc(Cl)c(NC(=S)Nc2ccccc2N2CCOCC2)c1)N1CCOCC1 do in these assays?
Yeast growth inh: -34; WT yeast gro inh: 10; RAM inhibit: 0; Measles CPE: 8; Yeast life ext: 10

How did CC(C)c1nnc(SCC(=O)N2CCOCC2)n1C do in these assays?
Yeast growth inh: -20; DAT uptake mod: 1.1; WT yeast gro inh: -7; RAM inhibit: 0; Measles CPE: 17

What do the screens show for `CCc1cc(-c2n[nH]c(C)c2Oc2ccc(C(C)C)cc2)c(O)cc1O`?
Yeast growth inh: 90*; DAT uptake mod: 0.34; WT yeast gro inh: 86*; RAM inhibit: 0; Measles CPE: 14; Yeast life ext: -14

What do the screens show for `Cc1ccccc1Nc1nc(CSc2nnnn2-c2ccccc2)cs1`?
Yeast growth inh: -55; DAT uptake mod: -8*; WT yeast gro inh: 48; RAM inhibit: 2; Measles CPE: 10; Yeast life ext: -17

What do the screens show for `O=[N+]([O-])c1ccccc1/C=N/n1c(-c2cccnc2)n[nH]c1=S`?
Yeast growth inh: -18; WT yeast gro inh: -15; RAM inhibit: 4; Measles CPE: 13; Yeast life ext: 1

What do the screens show for `COc1ccccc1OCc1nnc(SCC(=O)c2cc(Cl)ccc2OC)o1`?
Yeast growth inh: -70; DAT uptake mod: 1.7e-05; WT yeast gro inh: -7; RAM inhibit: 9.5*; Measles CPE: 8; Yeast life ext: -36

What do the screens show for `CCOc1cc(Br)c(C=O)cc1OCC`?
WT yeast gro inh: 1; RAM inhibit: 1

How did C/C(=N\Nc1ccc([N+](=O)[O-])cc1)c1ccc(N)cc1 do in these assays?
Yeast growth inh: 97*; WT yeast gro inh: 42; RAM inhibit: -2; Yeast life ext: -10
